Molecules are shown by their SMILES. ≈ marks a conversion by molar mass, not a printed value. Bounds are passed on as bounds.

What all share (type): functional
One experiment deals with Escherichia coli. The experiment is described as follows: Antibacterial activity against 1 x 10^4 cfu/mL Escherichia coli ATCC 11303 after 24 hrs by NCCLS M7-A6 microtiter broth dilution method. The note with it: ATCC 11303, 24 h. (In broth dilution the organism is exposed to a series of concentrations in liquid medium.)
A further experiment concerns Candida albicans. The experiment is described as follows: microbe, parasite or virus in culture. The conditions noted are these: ATCC 6258, 48 h.
The next experiment concerns Bacillus subtilis. Description: Antibacterial activity against 1 x 10^4 cfu/mL Bacillus subtilis ATCC 33712 after 24 hrs by NCCLS M7-A6 microtiter broth dilution method. The note with it: ATCC 33712, 24 h.
For experiment [1], the system named is Staphylococcus aureus. Description: Antibacterial activity against 1 x 10^4 cfu/mL methicillin-resistant Staphylococcus aureus ATCC 700699 after 24 hrs by NCCLS M7-A6 microtiter broth dilution method. The note with it: ATCC 700699, 24 h. Summed up: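 Bacteria pre-cultured in LB broth 24 h at 37 °C. Colonies suspended in sterile saline and adjusted to 0.5 McFarland (625 nm, 1–2 × 10⁸ cfu/mL), then diluted 1:10,000 in LB. Compounds from a 4 mg/mL DMSO stock were two-fold serially diluted across a 96-well plate, 200 down to 0.39 µg/mL. MIC80 was the lowest concentration preventing visible growth (>80% inhibition).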

Experiment [2] relates to Staphylococcus aureus. Description: Antibacterial activity against 1 x 10^4 cfu/mL Staphylococcus aureus ATCC 29213 after 24 hrs by NCCLS M7-A6 microtiter broth dilution method. The conditions noted are these: ATCC 29213, 24 h.

`COc1ccc(-c2oc3ccc(C)cc3c2C(=O)c2ccc(Cl)cc2)cc1`: the MIC80 in the experiment with Escherichia coli, against Candida albicans, against Bacillus subtilis, against Staphylococcus aureus [1] and in the experiment with Staphylococcus aureus [2] was more than 200 µg/mL in each case.
`CC1(C)S[C@@H]2[C@H](NC(=O)Cc3ccccc3)C(=O)N2[C@H]1C(=O)[O-].[Na+]` [PENICILLIN G SODIUM]: the MIC80 was 0.78 µg/mL against Escherichia coli, less than 0.39 µg/mL in the experiment with Bacillus subtilis, 3.12 µg/mL with Staphylococcus aureus [1] and 3.12 µg/mL in the experiment on Staphylococcus aureus [2].
For the compound `COc1ccc(-c2oc3ccc(C)cc3c2C(=O)c2cc(OC)cc(OC)c2)cc1`, the MIC80 in the experiment with Escherichia coli, against Candida albicans, against Bacillus subtilis, against Staphylococcus aureus [1] and against Staphylococcus aureus [2] was more than 200 µg/mL each time.
In the experiment with Candida albicans, `Clc1ccc(COC(Cn2ccnc2)c2ccc(Cl)cc2Cl)c(Cl)c1.O=[N+]([O-])O` (centres undefined) [MICONAZOLE NITRATE] had an MIC80 of less than 0.39 µg/mL.
For the compound `COc1ccc(-c2oc3ccc(C)cc3c2C(=O)c2cc(Cl)cc(Cl)c2)cc1`, the MIC80 against Escherichia coli, against Candida albicans, against Bacillus subtilis, in the experiment on Staphylococcus aureus [1] and in the experiment with Staphylococcus aureus [2] was more than 200 µg/mL in each case.
Take `COc1ccc(-c2oc3ccc(C)cc3c2C(=O)c2cc(OC)c(OC)c(OC)c2)cc1`: the MIC80 against Escherichia coli, against Candida albicans, against Bacillus subtilis, in the experiment with Staphylococcus aureus [1] and against Staphylococcus aureus [2] was more than 200 µg/mL in each case.
As for `COc1ccc(-c2oc3ccc(C)cc3c2C(=O)c2cc(O)cc(OC)c2)cc1`, the MIC80 against Escherichia coli is 0.78 µg/mL (≈ 2.01 µM); with Candida albicans it was more than 200 µg/mL; in the experiment on Bacillus subtilis it was 0.78 µg/mL (≈ 2.01 µM); against Staphylococcus aureus [1] it was 0.78 µg/mL (≈ 2.01 µM); in the experiment with Staphylococcus aureus [2], less than 0.39 µg/mL.
As for `CO/N=C(\C(=O)N[C@@H]1C(=O)N2C(C(=O)O)=C(COC(C)=O)CS[C@H]12)c1csc(N)n1` [CEFOTAXIME], the MIC80 was more than 200 µg/mL in the experiment on Escherichia coli, 0.78 µg/mL (≈ 1.71 µM) against Bacillus subtilis, 3.12 µg/mL (≈ 6.85 µM) in the experiment with Staphylococcus aureus [1] and 3.12 µg/mL (≈ 6.85 µM) against Staphylococcus aureus [2].
In the case of `COc1ccc(-c2oc3ccc(C)cc3c2C(=O)c2ccccc2Br)cc1`, the MIC80 against Escherichia coli is more than 200 µg/mL; against Candida albicans it was more than 200 µg/mL; in the experiment on Bacillus subtilis it was 0.78 µg/mL (≈ 1.85 µM); in the experiment with Staphylococcus aureus [1], more than 200 µg/mL; in the experiment with Staphylococcus aureus [2], more than 200 µg/mL.
For the compound `Oc1ccc(/C=C/c2cc(O)cc(O)c2)cc1` [RESVERATROL], the MIC80 with Escherichia coli is 25 µg/mL (≈ 110 µM); in the experiment on Candida albicans it was more than 200 µg/mL; in the experiment with Bacillus subtilis, 25 µg/mL (≈ 110 µM); with Staphylococcus aureus [1] it was 25 µg/mL (≈ 110 µM); against Staphylococcus aureus [2], 25 µg/mL (≈ 110 µM).
Consider `CC(=O)N1CCN(c2ccc(OCC3COC(Cn4ccnc4)(c4ccc(Cl)cc4Cl)O3)cc2)CC1` (centres undefined) [KETOCONAZOLE], for which the MIC80 against Candida albicans is less than 0.39 µg/mL.
With `COc1ccc(-c2oc3ccc(C)cc3c2C(=O)c2ccc(O)c(C)c2)cc1`, the MIC80 was 0.78 µg/mL (≈ 2.09 µM) with Escherichia coli; more than 200 µg/mL against Candida albicans; 1.56 µg/mL (≈ 4.19 µM) against Bacillus subtilis; 0.78 µg/mL (≈ 2.09 µM) in the experiment on Staphylococcus aureus [1]; 0.78 µg/mL (≈ 2.09 µM) with Staphylococcus aureus [2].
As for `COc1ccc(-c2oc3ccc(C)cc3c2C(=O)c2cccc(OC)c2OC)cc1`, the MIC80 in the experiment with Escherichia coli, against Candida albicans, in the experiment on Bacillus subtilis, in the experiment on Staphylococcus aureus [1] and in the experiment with Staphylococcus aureus [2] was more than 200 µg/mL in each case.
As for `COc1ccc(-c2oc3ccc(C)cc3c2C(=O)c2ccc(O)c(I)c2)cc1`, the MIC80 with Escherichia coli is 3.12 µg/mL (≈ 6.44 µM); in the experiment on Candida albicans, more than 200 µg/mL; in the experiment with Bacillus subtilis, 1.56 µg/mL (≈ 3.22 µM); with Staphylococcus aureus [1], 0.78 µg/mL (≈ 1.61 µM); in the experiment with Staphylococcus aureus [2], 0.78 µg/mL (≈ 1.61 µM).
With `COc1ccc(-c2oc3ccc(C)cc3c2C(=O)c2cc(F)c(F)cc2Br)cc1`, the MIC80 in the experiment with Escherichia coli, against Candida albicans, in the experiment with Bacillus subtilis, in the experiment with Staphylococcus aureus [1] and in the experiment with Staphylococcus aureus [2] was more than 200 µg/mL each time.
Regarding `CC(C)(O/N=C(\C(=O)N[C@@H]1C(=O)N2C(C(=O)[O-])=C(C[n+]3ccccc3)CS[C@H]12)c1csc(N)n1)C(=O)O` [CEFTAZIDIME], the MIC80 in the experiment on Escherichia coli is more than 200 µg/mL; in the experiment with Bacillus subtilis it was 6.25 µg/mL (≈ 11.4 µM); against Staphylococcus aureus [1], 12.5 µg/mL (≈ 22.9 µM); in the experiment on Staphylococcus aureus [2] it was 0.78 µg/mL (≈ 1.43 µM).
As for `COc1ccc(C(=O)c2c(-c3ccc(OC)cc3)oc3ccc(C)cc23)cc1`, the MIC80 with Escherichia coli, in the experiment on Candida albicans, in the experiment on Bacillus subtilis, with Staphylococcus aureus [1] and against Staphylococcus aureus [2] was more than 200 µg/mL in each case.
As to `COc1ccc(-c2oc3ccc(C)cc3c2C(=O)c2cccc(OC)c2O)cc1`, the MIC80 in the experiment with Escherichia coli, against Candida albicans, with Bacillus subtilis, against Staphylococcus aureus [1] and against Staphylococcus aureus [2] was more than 200 µg/mL throughout.
`COc1ccc(-c2oc3ccc(C)cc3c2C(=O)c2ccc(O)cc2)cc1`: the MIC80 against Escherichia coli is 0.78 µg/mL (≈ 2.18 µM); with Candida albicans, more than 200 µg/mL; with Bacillus subtilis, 0.78 µg/mL (≈ 2.18 µM); against Staphylococcus aureus [1], 0.78 µg/mL (≈ 2.18 µM); against Staphylococcus aureus [2] it was less than 0.39 µg/mL.

For the origin of these results see ChEMBL document CHEMBL1806457, “Synthesis and antimicrobial evaluation of new benzofuran derivatives” (2011).
